# Experimental data taken from ChEMBL document CHEMBL4689842, “EUbOPEN Chemogenomics Library wave 1” (2021).
# Test system: Fibroblast
# Experiment: Multiplex assay against human fibroblast
# Format: toxicity, cell-based
# Procedure, shortened: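 Compound was added to live cells that had been stained at seeding with Hoechst33342, BioTracker Green Microtubule Cytoskeleton Dye, MitoTracker Red and Annexin V Alexa Fluor 680, and imaging followed on a CQ1 microscope at 37°C and 5% CO2. CellPathfinder machine-learning gating divided cells into Hoechst high-intensity objects or normal cells, normal cells into healthy, pyknosed or fragmented nuclei, and pyknosed cells into mitotic or apoptotic. Tubulin, mitochondrial-mass and membrane-permeability phenotypes are per cents of healthy-nucleus cells.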
# [1] = 12 h, 1 µM, compound concentration 1 uM, replicate 1
# [2] = 12 h, 1 µM, compound concentration 1 uM, replicate 2
# [3] = 12 h, 10 µM, compound concentration 10 uM, replicate 1
# [4] = 12 h, 10 µM, compound concentration 10 uM, replicate 2
# [5] = 24 h, 1 µM, compound concentration 1 uM, replicate 1
# [6] = 24 h, 1 µM, compound concentration 1 uM, replicate 2
# [7] = 24 h, 10 µM, compound concentration 10 uM, replicate 1
# [8] = 24 h, 10 µM, compound concentration 10 uM, replicate 2
# [9] = 48 h, 1 µM, compound concentration 1 uM, replicate 1
# [10] = 48 h, 1 µM, compound concentration 1 uM, replicate 2
# [11] = 48 h, 10 µM, compound concentration 10 uM, replicate 1
# [12] = 48 h, 10 µM, compound concentration 10 uM, replicate 2
smiles,measurement,setting,value
CCc1cccc(CC)c1NC(=O)c1nn(C)c2c1CCc1cnc(Nc3ccc(N4CCN(C)CC4)cc3OC)nc1-2,Population Apoptotic (%),[1],45%
same,Population Fragmented Nuclei (%),[1],17%
same,Population Healthy Nuclei (%),[1],47%
same,Population Hoechst High Intensity Objects (%),[1],9%
same,Population Membrane Permeable-Phenotype (%),[1],8%
same,Population Mitochondria Different-Phenotype (%),[1],72%
same,Population Mitotic Cells (%),[1],54%
same,Population Normal (%),[1],90%
same,Population Pyknosed Nuclei (%),[1],34%
same,Population Tubulin-Different-Phenotype (%),[1],75%
same,Total Cell Count,[1],142
same,Population Apoptotic (%),[2],50%
same,Population Fragmented Nuclei (%),[2],54%
same,Population Healthy Nuclei (%),[2],18%
same,Population Hoechst High Intensity Objects (%),[2],25%
same,Population Membrane Permeable-Phenotype (%),[2],0%
same,Population Mitochondria Different-Phenotype (%),[2],75%
same,Population Mitotic Cells (%),[2],50%
same,Population Normal (%),[2],74%
same,Population Pyknosed Nuclei (%),[2],27%
same,Total Cell Count,[2],59
same,Population Apoptotic (%),[3],71%
same,Population Fragmented Nuclei (%),[3],32%
same,Population Healthy Nuclei (%),[3],46%
same,Population Hoechst High Intensity Objects (%),[3],11%
same,Population Membrane Permeable-Phenotype (%),[3],2%
same,Population Mitochondria Different-Phenotype (%),[3],11%
same,Population Mitotic Cells (%),[3],28%
same,Population Normal (%),[3],88%
same,Population Pyknosed Nuclei (%),[3],20%
same,Population Tubulin-Different-Phenotype (%),[3],18%
same,Total Cell Count,[3],213
same,Population Apoptotic (%),[4],20%
same,Population Fragmented Nuclei (%),[4],51%
same,Population Healthy Nuclei (%),[4],40%
same,Population Hoechst High Intensity Objects (%),[4],21%
same,Population Membrane Permeable-Phenotype (%),[4],3%
same,Population Mitochondria Different-Phenotype (%),[4],30%
same,Population Mitotic Cells (%),[4],80%
same,Population Normal (%),[4],78%
same,Population Pyknosed Nuclei (%),[4],7%
same,Population Tubulin-Different-Phenotype (%),[4],23%
same,Total Cell Count,[4],82
same,Population Apoptotic (%),[5],80%
same,Population Fragmented Nuclei (%),[5],25%
same,Population Healthy Nuclei (%),[5],29%
same,Population Hoechst High Intensity Objects (%),[5],10%
same,Population Membrane Permeable-Phenotype (%),[5],2%
same,Population Mitochondria Different-Phenotype (%),[5],89%
same,Population Mitotic Cells (%),[5],19%
same,Population Normal (%),[5],89%
same,Population Pyknosed Nuclei (%),[5],44%
same,Population Tubulin-Different-Phenotype (%),[5],78%
same,Total Cell Count,[5],140
same,Population Apoptotic (%),[6],100%
same,Population Fragmented Nuclei (%),[6],61%
same,Population Healthy Nuclei (%),[6],11%
same,Population Hoechst High Intensity Objects (%),[6],30%
same,Population Membrane Permeable-Phenotype (%),[6],0%
same,Population Mitochondria Different-Phenotype (%),[6],100%
same,Population Mitotic Cells (%),[6],0%
same,Population Normal (%),[6],69%
same,Population Pyknosed Nuclei (%),[6],27%
same,Population Tubulin-Different-Phenotype (%),[6],100%
same,Total Cell Count,[6],63
same,Population Apoptotic (%),[7],72%
same,Population Fragmented Nuclei (%),[7],37%
same,Population Healthy Nuclei (%),[7],46%
same,Population Hoechst High Intensity Objects (%),[7],13%
same,Population Membrane Permeable-Phenotype (%),[7],4%
same,Population Mitochondria Different-Phenotype (%),[7],11%
same,Population Mitotic Cells (%),[7],27%
same,Population Normal (%),[7],86%
same,Population Pyknosed Nuclei (%),[7],16%
same,Total Cell Count,[7],262
same,Population Apoptotic (%),[8],66%
same,Population Fragmented Nuclei (%),[8],60%
same,Population Healthy Nuclei (%),[8],35%
same,Population Hoechst High Intensity Objects (%),[8],20%
same,Population Membrane Permeable-Phenotype (%),[8],6%
same,Population Mitochondria Different-Phenotype (%),[8],10%
same,Population Mitotic Cells (%),[8],33%
same,Population Normal (%),[8],80%
same,Population Pyknosed Nuclei (%),[8],3%
same,Population Tubulin-Different-Phenotype (%),[8],16%
same,Total Cell Count,[8],105
Cl.O=c1c2cccn2c2ccccc2n1CCCN1CCC(c2ccc(Cl)cc2)CC1,Population Apoptotic (%),[1],68%
same,Population Fragmented Nuclei (%),[1],21%
same,Population Healthy Nuclei (%),[1],61%
same,Population Hoechst High Intensity Objects (%),[1],12%
same,Population Membrane Permeable-Phenotype (%),[1],10%
same,Population Mitochondria Different-Phenotype (%),[1],15%
same,Population Mitotic Cells (%),[1],31%
same,Population Normal (%),[1],87%
same,Population Pyknosed Nuclei (%),[1],17%
same,Population Tubulin-Different-Phenotype (%),[1],40%
same,Total Cell Count,[1],123
same,Population Apoptotic (%),[2],60%
same,Population Fragmented Nuclei (%),[2],16%
same,Population Healthy Nuclei (%),[2],73%
same,Population Hoechst High Intensity Objects (%),[2],8%
same,Population Membrane Permeable-Phenotype (%),[2],0%
same,Population Mitochondria Different-Phenotype (%),[2],56%
same,Population Mitotic Cells (%),[2],40%
same,Population Normal (%),[2],91%
same,Population Pyknosed Nuclei (%),[2],9%
same,Population Tubulin-Different-Phenotype (%),[2],30%
same,Total Cell Count,[2],119
same,Population Apoptotic (%),[3],48%
same,Population Fragmented Nuclei (%),[3],28%
same,Population Healthy Nuclei (%),[3],42%
same,Population Hoechst High Intensity Objects (%),[3],30%
same,Population Membrane Permeable-Phenotype (%),[3],5%
same,Population Mitochondria Different-Phenotype (%),[3],52%
same,Population Mitotic Cells (%),[3],51%
same,Population Normal (%),[3],69%
same,Population Pyknosed Nuclei (%),[3],28%
same,Population Tubulin-Different-Phenotype (%),[3],84%
same,Total Cell Count,[3],175
same,Population Apoptotic (%),[4],78%
same,Population Fragmented Nuclei (%),[4],21%
same,Population Healthy Nuclei (%),[4],57%
same,Population Hoechst High Intensity Objects (%),[4],11%
same,Population Membrane Permeable-Phenotype (%),[4],74%
same,Population Mitochondria Different-Phenotype (%),[4],98%
same,Population Mitotic Cells (%),[4],21%
same,Population Normal (%),[4],89%
same,Population Pyknosed Nuclei (%),[4],21%
same,Population Tubulin-Different-Phenotype (%),[4],98%
same,Total Cell Count,[4],58
same,Population Apoptotic (%),[5],48%
same,Population Fragmented Nuclei (%),[5],28%
same,Population Healthy Nuclei (%),[5],44%
same,Population Hoechst High Intensity Objects (%),[5],11%
same,Population Membrane Permeable-Phenotype (%),[5],12%
same,Population Mitochondria Different-Phenotype (%),[5],10%
same,Population Mitotic Cells (%),[5],51%
same,Population Normal (%),[5],88%
same,Population Pyknosed Nuclei (%),[5],27%
same,Population Tubulin-Different-Phenotype (%),[5],45%
same,Total Cell Count,[5],121
same,Population Apoptotic (%),[6],25%
same,Population Fragmented Nuclei (%),[6],16%
same,Population Healthy Nuclei (%),[6],70%
same,Population Hoechst High Intensity Objects (%),[6],7%
same,Population Membrane Permeable-Phenotype (%),[6],2%
same,Population Mitochondria Different-Phenotype (%),[6],38%
same,Population Mitotic Cells (%),[6],75%
same,Population Normal (%),[6],92%
same,Population Pyknosed Nuclei (%),[6],13%
same,Population Tubulin-Different-Phenotype (%),[6],19%
same,Total Cell Count,[6],147
same,Population Apoptotic (%),[7],67%
same,Population Fragmented Nuclei (%),[7],21%
same,Population Healthy Nuclei (%),[7],49%
same,Population Hoechst High Intensity Objects (%),[7],39%
same,Population Membrane Permeable-Phenotype (%),[7],7%
same,Population Mitochondria Different-Phenotype (%),[7],40%
same,Population Mitotic Cells (%),[7],32%
same,Population Normal (%),[7],60%
same,Population Pyknosed Nuclei (%),[7],29%
same,Population Tubulin-Different-Phenotype (%),[7],63%
same,Total Cell Count,[7],193
same,Population Apoptotic (%),[8],87%
same,Population Fragmented Nuclei (%),[8],14%
same,Population Healthy Nuclei (%),[8],64%
same,Population Hoechst High Intensity Objects (%),[8],7%
same,Population Membrane Permeable-Phenotype (%),[8],72%
same,Population Mitochondria Different-Phenotype (%),[8],98%
same,Population Mitotic Cells (%),[8],12%
same,Population Normal (%),[8],92%
same,Population Pyknosed Nuclei (%),[8],20%
same,Population Tubulin-Different-Phenotype (%),[8],98%
same,Total Cell Count,[8],65
same,Population Apoptotic (%),[9],45%
same,Population Fragmented Nuclei (%),[9],43%
same,Population Healthy Nuclei (%),[9],36%
same,Population Hoechst High Intensity Objects (%),[9],14%
same,Population Membrane Permeable-Phenotype (%),[9],11%
same,Population Mitochondria Different-Phenotype (%),[9],2%
same,Population Mitotic Cells (%),[9],54%
same,Population Normal (%),[9],85%
same,Population Pyknosed Nuclei (%),[9],19%
same,Population Tubulin-Different-Phenotype (%),[9],47%
same,Total Cell Count,[9],142
same,Population Apoptotic (%),[10],66%
same,Population Fragmented Nuclei (%),[10],44%
same,Population Healthy Nuclei (%),[10],52%
same,Population Hoechst High Intensity Objects (%),[10],11%
same,Population Membrane Permeable-Phenotype (%),[10],5%
same,Population Mitochondria Different-Phenotype (%),[10],1%
same,Population Mitotic Cells (%),[10],33%
same,Population Normal (%),[10],88%
same,Population Pyknosed Nuclei (%),[10],2%
same,Population Tubulin-Different-Phenotype (%),[10],55%
same,Total Cell Count,[10],120
same,Population Apoptotic (%),[11],81%
same,Population Fragmented Nuclei (%),[11],28%
same,Population Healthy Nuclei (%),[11],50%
same,Population Hoechst High Intensity Objects (%),[11],48%
same,Population Membrane Permeable-Phenotype (%),[11],2%
same,Population Mitochondria Different-Phenotype (%),[11],46%
same,Population Mitotic Cells (%),[11],18%
same,Population Normal (%),[11],51%
same,Population Pyknosed Nuclei (%),[11],22%
same,Population Tubulin-Different-Phenotype (%),[11],78%
same,Total Cell Count,[11],193
same,Population Apoptotic (%),[12],56%
same,Population Fragmented Nuclei (%),[12],27%
same,Population Healthy Nuclei (%),[12],52%
same,Population Hoechst High Intensity Objects (%),[12],55%
same,Population Membrane Permeable-Phenotype (%),[12],3%
same,Population Mitochondria Different-Phenotype (%),[12],48%
same,Population Mitotic Cells (%),[12],44%
same,Population Normal (%),[12],44%
same,Population Pyknosed Nuclei (%),[12],19%
same,Population Tubulin-Different-Phenotype (%),[12],72%
same,Total Cell Count,[12],281
